According to PubChem BioAssay AID1515 (The Scripps Research Institute Molecular Screening Center, 2009):
In all, about 220,000 compounds went through this assay and about 440 (0.2%) were called active. The sample as a whole holds a higher share of actives than the screen did. Values without a mark were called inactive.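 How the source made its calls: active means inhibition above the campaign mean of all tested compounds plus 3 SD (cut at about 14% in these data); inactive means the rest.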

The molecules below were run against Serine hydrolase RBBP9 (Homo sapiens) (UniProt O75884) (assay: blockers of RBBP9 serine hydrolase labeling – biochemical, fluorescence polarization, FP-Rh probe, HTS, primary screen (AID 1515;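 further: plate controls were DMSO wells with RBBP9 for no effect and wells lacking RBBP9 protein for full effect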)). Conditions: recombinant RBBP9, FP-Rh probe fluorescence polarization; at 7.94 µM; active compounds read high.
Chain of Serine hydrolase RBBP9 (Homo sapiens) (O75884 whole entry, looked up): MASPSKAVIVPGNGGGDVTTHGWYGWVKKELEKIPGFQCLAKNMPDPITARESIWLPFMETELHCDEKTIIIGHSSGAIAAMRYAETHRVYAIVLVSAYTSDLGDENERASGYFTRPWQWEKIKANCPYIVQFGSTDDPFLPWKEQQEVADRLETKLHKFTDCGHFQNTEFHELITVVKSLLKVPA
Summary of the method: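 Measured by: FP readout at 525/598 nm; material: recombinant human RBBP9; also added: Serine-hydrolase probe FP-Rh, 375 nM pre-mixing; medium: Tris buffer pH 8.0, NaCl, Pluronic; replication: one well per compound; doses: one concentration, 7.94 µM nominal, 0.794% DMSO; timing: preincubation 30 min plus labeling 45 min at 25 °C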

For `Cc1ccc(C(=O)N2CCN(S(=O)(=O)N3CCOCC3)CC2)cc1`, which inhibition is on record?
The inhibition was 0.85%.

With `CC(NCc1nc2ccccc2n1C)C12CC3CC(CC(C3)C1)C2` (configuration not stated) as the molecule, how does the inhibition read?
Its inhibition is 1.94%.

With `COc1ccc(CCNC(=O)C(=O)Nc2ccc3nc4n(c(=O)c3c2)CCCCC4)cc1OC` as the molecule, how does the inhibition read?
Its inhibition is 6.2%.

For `COc1ccc(-c2noc(CN(C)S(=O)(=O)c3ccc(C)cc3)n2)cc1`, which inhibition is on record?
The inhibition was -9.12%.

How did the inhibition turn out when `CC(C)NC(=O)C(=O)NCCCOC(C)C` was run?
Its inhibition is -0.43%.

How did the inhibition turn out when `CCCC(NC(=O)c1ccco1)c1nc2ccccc2[nH]1` (configuration not stated) was run?
Its inhibition is 0.23%.

With `CC(C)(C)C1CCC(OC(=O)CCC(=O)Nc2ccccc2)CC1` (configuration not stated) as the molecule, how does the inhibition read?
Its inhibition is -0.76%.

Which inhibition does the source give for `C=CCN(CC=C)CCOc1ccccc1[N+](=O)[O-]` here?
The inhibition was -6.95%.

Which inhibition does the source give for `Nc1nnc(SCC(=O)OCc2ccc(Cl)c(Cl)c2)s1` here?
The inhibition was -1.35%.

For `CC1=NOC(=O)/C1=C\c1ccccc1`, which inhibition is on record?
The inhibition was 15.4% (active).

For `CC(C)(C)Nc1c(N)c(=O)oc2ccccc12`, which inhibition is on record?
The inhibition was -7.21%.

`CC(C)C(=O)Nc1ccc(C(=O)NNC(=O)c2cccs2)cc1` was tested. Which inhibition did it give?
Its inhibition is 3.67%.

For `CC(C)n1c(=S)[nH]c2cc(C(F)(F)F)ccc21`, which inhibition is on record?
Its inhibition is -5.5%.

For `Cc1ccc(S(=O)(=O)N(C)C)cc1NC(=O)c1n[nH]c(=O)c2ccccc12`, which inhibition is on record?
The inhibition was 1.59%.

How did the inhibition turn out when `O=C(C1CCCO1)N1CCN(C(=S)Nc2cccc(Cl)c2)CC1` (configuration not stated) was run?
The inhibition was -9.39%.

Which inhibition does the source give for `CCNC(=S)N1CCC(c2nc3cc(C)c(C)cc3[nH]2)CC1` here?
Its inhibition is -6.72%.

Which inhibition does the source give for `O=C(CN1CCN(c2ccc(Cl)cc2)CC1)NCc1cccs1` here?
The inhibition was -5.55%.

`CCOC(=O)C1=C(N)N2C(=O)C(C)SC2=C(C(=O)OCC)C1c1cc(OC)c(OC)c(OC)c1` (configuration not stated) was tested. Which inhibition did it give?
Its inhibition is 4.66%.

With `COc1ccc(OC)c(NC(=S)N2CCc3ccccc3C2)c1` as the molecule, how does the inhibition read?
The inhibition was 1.81%.

How did the inhibition turn out when `COc1ccc(C(=O)CSc2nnc(-c3ccco3)o2)cc1` was run?
Its inhibition is -6.2%.

How did the inhibition turn out when `CC(=O)c1ccc(NC(=O)c2ccc3c(Cl)c4c(nc3c2)CCCC4)cc1` was run?
The inhibition was -3.32%.

`COc1cccc(NC(=O)NCc2ccc(F)cc2)c1` was tested. Which inhibition did it give?
The inhibition was -0.62%.

With `COc1ccc(NS(=O)(=O)c2cc(NC(=O)CC(=O)c3ccc([N+](=O)[O-])cc3)ccc2C)cc1` as the molecule, how does the inhibition read?
Its inhibition is 28.9% (active).

`COc1ccc(-n2nnnc2SCC(=O)NCc2cccs2)cc1` was tested. Which inhibition did it give?
The inhibition was -4.68%.

With `Oc1ccc(N=Cc2sc3ccccc3c2Cl)cc1` as the molecule, how does the inhibition read?
Its inhibition is 15.9% (active).

`C/C(=N/Nc1nc(-c2ccccc2)c(CC(=O)O)s1)c1ccccc1` was tested. Which inhibition did it give?
The inhibition was 17% (active).

Which inhibition does the source give for `Cc1ccc(CN2CCN(Cc3ccccc3-c3ccco3)CC2CCO)o1` (configuration not stated) here?
Its inhibition is -3.63%.

With `C[N+](C)(C)CCOP(=O)([O-])OC[C@H](O)CO` as the molecule, how does the inhibition read?
The inhibition was 0.46%.

How did the inhibition turn out when `COCCNC(=O)Nc1ccc2nc(-c3ccco3)c(-c3ccco3)nc2c1` was run?
The inhibition was 17.9% (active).

`CCCC(=O)Nc1ccc2c(c1)nc(CCNC(=O)c1ccco1)n2C` was tested. Which inhibition did it give?
The inhibition was -8.19%.

For `CCN(CC)C(=O)N1CCN(C(=O)c2ccc(C)cn2)CC1`, which inhibition is on record?
Its inhibition is 18.9% (active).

How did the inhibition turn out when `CCOC(=O)CCCNC(=O)COC(=O)/C=C/c1ccc2c(c1)OCO2` was run?
Its inhibition is 6.07%.

Which inhibition does the source give for `CCNC(=S)NNC(=O)C1CCN(Cc2ccccc2)CC1` here?
The inhibition was -3.59%.

For `O=C(Cc1cccs1)N/N=C/c1ccc(OCc2ccccc2)cc1`, which inhibition is on record?
The inhibition was -9.96%.

For `CCCc1nc2oc3c(OCC)ncnc3c2c2c1COC(C)(C)C2`, which inhibition is on record?
The inhibition was -0.01%.

For `CC(=O)NC1C(Oc2ccc(C=O)cc2)OC(COC(C)=O)C(OC(C)=O)C1OC(C)=O` (configuration not stated), which inhibition is on record?
The inhibition was -10.2%.

`CSc1sc(C(=O)NNC(=O)c2ccc(Cl)cc2)c2c1C=CCC2` was tested. Which inhibition did it give?
The inhibition was -0.01%.

`Cc1cc(C)c[n+](-c2nc3ccccc3nc2[N-]S(=O)(=O)c2cccs2)c1` was tested. Which inhibition did it give?
The inhibition was -7.26%.

How did the inhibition turn out when `CCC(C)c1ccc(NC(=S)NCc2ccccn2)cc1` (configuration not stated) was run?
The inhibition was -8.32%.

With `COc1ccc(C(=O)NN2C(=O)C3C(c4ccccc4)C=CC(c4ccccc4)C3C2=O)cc1` (configuration not stated) as the molecule, how does the inhibition read?
Its inhibition is -6.27%.

How did the inhibition turn out when `Oc1c(C(c2cccs2)N2CCN(c3ccc(F)cc3)CC2)sc2ncnn12` (configuration not stated) was run?
Its inhibition is -6.82%.

`CCC(=O)Nc1ccc(C(=O)Nc2cccc(OC)c2)cc1` was tested. Which inhibition did it give?
The inhibition was -4.79%.
